Assay outcomes: PubChem, several laboratories
In the library only some 1.5% were active in any assay of this set; here they are far more common.
T cell modulator – T cell immune modulation candidate. 2C CD8+ T cell-vesicle binding, flow cytometry; hits give low values. 330,000 tested, 0.068% active. response (vesicle binding), % at 7 µM;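 active = response, share of CD8 T cells binding vesicles, and their 90th percentile fluorescence all below set limits, cut at about 80% in these data, passing the limit was not always enough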;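 also: values below 100% mean blocked vesicle binding to the CD8+ T cells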
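incubation = binding step 1.5 h, 37 °C, antibody labelling 20 min, ice | test system = 2C mouse CD8+ T cells | read-out basis = percent CD8+ FL2 mean versus row control | controls = Peptide-free naked vesicles (low) and QL9 vesicles with 0.7% DMSO vehicle (high) | detection = flow cytometry of vesicle-bound cells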
LANA-H2B inh – blocks KSHV LANA binding to histone H2A/H2B | Q9QR71 | cell-free LANA-H2A/H2B peptide, fluorescence polarization | inhibition, % (concentration not given with the values) | 320,000 tested, 0.6% active; in the data active = inhibition mostly above about 10%, no sharp cut-off; inactive = mostly below about 6.7%
DSG3 Ab inh – inhibitors of pemphigus antibody binding to human desmoglein-3 | P32926 | DSG3-coupled beads, scFv-anti-DSG3-GFP binding, flow cytometry; hits give low values | binding (percent of control), % at 10 µM | 310,000 tested, 0.48% active | AID 588358;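 active = binding more than 3 SD below its plate's average and above zero; inconclusive = below that plate limit but binding exactly zero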;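 also: hits lower antibody fragment binding to DSG3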
Target sequence (P32926 whole entry, looked up, the tested form may be a part): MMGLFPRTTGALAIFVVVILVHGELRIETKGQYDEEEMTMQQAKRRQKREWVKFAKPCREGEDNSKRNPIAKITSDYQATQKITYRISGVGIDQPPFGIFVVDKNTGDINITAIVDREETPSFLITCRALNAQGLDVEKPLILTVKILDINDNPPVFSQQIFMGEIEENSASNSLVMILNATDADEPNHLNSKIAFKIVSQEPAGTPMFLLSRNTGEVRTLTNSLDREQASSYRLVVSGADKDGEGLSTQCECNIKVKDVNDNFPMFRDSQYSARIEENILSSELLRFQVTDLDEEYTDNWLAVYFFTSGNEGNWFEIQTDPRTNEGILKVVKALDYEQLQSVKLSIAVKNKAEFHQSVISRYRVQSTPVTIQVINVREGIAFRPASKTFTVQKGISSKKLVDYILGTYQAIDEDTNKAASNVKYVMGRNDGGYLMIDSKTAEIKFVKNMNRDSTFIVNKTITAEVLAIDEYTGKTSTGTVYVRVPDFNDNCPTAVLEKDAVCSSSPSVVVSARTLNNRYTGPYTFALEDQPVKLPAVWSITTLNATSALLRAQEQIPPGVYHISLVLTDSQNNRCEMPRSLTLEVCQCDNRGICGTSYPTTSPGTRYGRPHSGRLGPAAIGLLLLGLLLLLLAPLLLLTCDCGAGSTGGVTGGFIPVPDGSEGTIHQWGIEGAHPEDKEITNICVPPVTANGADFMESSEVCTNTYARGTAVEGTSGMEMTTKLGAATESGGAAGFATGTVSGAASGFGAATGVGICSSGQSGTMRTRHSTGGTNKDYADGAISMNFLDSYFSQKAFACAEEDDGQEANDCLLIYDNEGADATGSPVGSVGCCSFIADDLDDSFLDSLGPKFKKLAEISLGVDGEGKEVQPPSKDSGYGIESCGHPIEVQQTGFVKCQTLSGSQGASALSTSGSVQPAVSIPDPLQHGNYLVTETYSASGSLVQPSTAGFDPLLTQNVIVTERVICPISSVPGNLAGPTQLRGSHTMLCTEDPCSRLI
HDAC3 inh – human HDAC3 inhibition | recombinant HDAC3, fluorogenic peptide/trypsin coupled, fluorescence | inhibition, % at 8.3 µM | 320,000 tested, 0.15% active | AID 2718; in the data active = inhibition above about 26%, passing the limit was not always enough; inconclusive = no clear call, values can overlap the other calls
Arr AP2 block – blocks beta-arrestin peptide binding to AP2 adaptin; FITC-arrestin peptide / GST-AP2 beads, flow cytometry; AP2 beta2 appendage carries R879A mutation; AID 504490; 340,000 tested, 0.31% active; inhibition, % at 10 µM;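 active = inhibition above a set limit, near 3 SD of compounds lacking own fluorescence, cut at about 54% in these data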
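System: GST-AP2 R879A bound to glutathione beads, E. coli-expressed. Also added: 50 nM FITC-arrestin peptide. Schedule: compound with beads 12 min RT, then probe 1 h RT. Signal: bead flow cytometry, FITC channel. Read-out basis: percent response.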
A number is an active result; - = inactive; ? = inconclusive; . = no result given.

SMILES	T cell modulator	LANA-H2B inh	DSG3 Ab inh	HDAC3 inh	Arr AP2 block
CC(=O)Nc1ccccc1C(=O)C(=O)Nc1ccc(Cl)cc1	-	-	.	-	-
CCCCN(C)C(=O)c1ccc(CS(=O)(=O)c2ccccc2C)o1	-	-	-	-	-
COc1ccc(/C(O)=C2/C(=O)C(=O)N(Cc3cccnc3)C2c2ccco2)cc1OC (stereo not drawn)	48	-	.	-	-
COC1OC2COC(c3ccccc3)OC2C(NC(C)=O)C1OC(C)=O (stereo not drawn)	.	.	-	.	.
Clc1cccc(/C=N/N2CCN(Cc3ccccc3)CC2)c1	-	-	-	-	-
Cc1nn(C)c(C)c1N1C(=O)c2cccc3c(N)ccc(c23)C1=O	-	133	-	-	-
CC(C)(CNC(=O)c1ccc(S(=O)(=O)Nc2ccc(Cl)cc2)cc1)N1CCOCC1	-	-	.	-	-
N#CCCN(CCC#N)C(=O)C1c2ccccc2Oc2ccccc21	-	114	-	-	-
COc1ccc(C2C(C(=O)c3cccs3)=C(O)C(=O)N2CCN2CCOCC2)c(OC)c1 (stereo not drawn)	-	-	-	-	-
CCOc1ccccc1NC(=O)COC(=O)COc1cccc2c1OC(C)(C)C2	.	.	-	.	.
Cc1ccc(C)c(NC(=O)COC(=O)c2ccc(S(=O)(=O)N3CCCC3)cc2)c1	.	.	-	.	.
CCOC(=O)c1cc(CC)sc1NC(=O)c1ccc(N2C(=O)CCC2=O)cc1	-	-	79	-	-
COc1ccc(Cc2nc3ccc(C(=O)N4CCN(C)C(C)C4)cc3o2)cc1OC (stereo not drawn)	-	-	.	-	-
COCCCn1c(SCC(=O)Nc2ccc(NC(=O)c3ccco3)c(OC)c2)nc2ccccc2c1=O	-	28	-	-	-
Cc1ccc(-c2nc(CS(=O)CC(=O)NCCC(C)C)c(C)o2)cc1 (stereo not drawn)	-	-	72	-	-
NC(=S)Nc1ncc(C(F)(F)F)cc1Cl	-	127.5	-	-	-
Cc1cccc(CS(=O)(=O)c2ncc(Cl)c(C(=O)Nc3nnc(C(C)C)s3)n2)c1	-	-	93	-	-
Cc1ccc2c(c1)nnn2C1CCN(S(=O)(=O)c2ccc(C(=O)N3C(C)CCCC3C)cc2)CC1 (stereo not drawn)	-	-	-	-	-
COc1ccc(N2CCN(S(=O)(=O)c3cc4c(cc3C)NC(=O)CO4)CC2)cc1	-	-	-	-	-
Cc1nc2ccc(Br)cc2c(=O)n1Cc1cccs1	-	-	-	-	-
Cn1ncc(Cl)c1C(=O)NCC1CCCO1 (stereo not drawn)	-	13.6	-	-	-
Cc1ccc(C(C)C)c(OCC(=O)NNCC(=O)Nc2cccc(F)c2)c1	-	-	.	-	-
C=CCN1C(=O)c2ccc(C(=O)N3CCN(S(=O)(=O)c4cccc([N+](=O)[O-])c4)CC3)cc2C1=O	-	-	-	-	-
O=C(O)C=C(Br)Br	-	-	-	-	-
O=C(CCn1nc(-c2ccc(Cl)cc2)c2ccccc2c1=O)NN1CCOCC1	-	-	81.8	-	-
SMILES	T cell modulator	LANA-H2B inh	DSG3 Ab inh	HDAC3 inh	Arr AP2 block
C[C@H](CO)N1C[C@H](C)[C@@H](CN(C)Cc2ccncc2)Oc2c(NC(=O)CCCCCC(=O)Nc3ccccc3N)cccc2C1=O	-	-	-	57	-
CC(C)(C)c1ccc(OCCCC(=O)NC2=NCCS2)cc1	-	-	-19	-	-
COc1ccc(N(CC(=O)Nc2ccc(C)c(C)c2)S(=O)(=O)c2c(C)noc2C)cc1	-	-	.	-	-
CCS(=O)(=O)N1Cc2ccccc2CC1C(=O)N(C)CC(=O)Nc1ccc(F)c(F)c1F (stereo not drawn)	-	32	-	-	-
COc1cc([N+](=O)[O-])ccc1NC(=O)Cc1ccc(C)cc1	-	-	-	?	-
CC(C)Cn1c(N)c(C(=O)COC(=O)c2cccc(Cl)c2)c(=O)n(C)c1=O	-	-	-	-	-
O=C(NCCN1C(=O)S/C(=C\c2ccc(Cl)c(Cl)c2)C1=O)c1cnccn1	-	-	88	-	-
CCOC(=O)c1c(-c2ccc(C)cc2)csc1NC(=O)c1ccc(N2C(=O)CCC2=O)cc1	-	-	-	-	-
Cc1ccc2c(CC(=O)Nc3ccc(F)c(S(=O)(=O)N4CCOCC4)c3)coc2c1	-	-	-	-	-
